Experimental data from ChEMBL document CHEMBL1949601, “γ-Carbolines: a novel class of cannabinoid agonists with high aqueous solubility and restricted CNS penetration” (Bioorg Med Chem Lett, 2012).
≈ marks a conversion by molar mass, not a printed value.

Columns and labels:
[1] = target: Glucagon-like peptide 1 receptor (Homo sapiens) (UniProt P43220); assay: Activity at human GLP1 receptor at 10 uM
[2] = Aqueous solubility of the compound at pH 7.4; format: physicochemical
[3] = Activity at nAChR receptor at 10 uM
Rattus norvegicus [4] = assay: Toxicity in Sprague-Dawley rat carrageenan pain model assessed as hypoactivity at 0.35 to 1.4 mg/kg, sc; format: organism-based; parameters: dose 0.35-1.4 mg/kg, route subcutaneous; conditions: in vivo
Procedure, shortened: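 Carrageenan-model rats given 0.35–1.4 mg/kg sc; hypoactivity scored 0 absent, 1 mild, 2 moderate, 3 severe; ptosis and exophthalmos also checked. n = 7; mean ± SEM; one-way ANOVA, Holm-Sidak versus vehicle.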

[5] = Fraction unbound in Sprague-Dawley rat plasma at 1 mg/kg, sc; format: ADME, organism-based; parameters: dose 1 mg/kg, route subcutaneous
Cannabinoid receptor 1 [6] = target: T1, Cannabinoid receptor 1 (Homo sapiens, UniProt P21554); assay: Agonist activity at human CB1 receptor expressed in HEK293 EBNA cells by [35S]GTPgamma binding assay; format: functional, cell-based
T1 sequence (P21554 whole entry): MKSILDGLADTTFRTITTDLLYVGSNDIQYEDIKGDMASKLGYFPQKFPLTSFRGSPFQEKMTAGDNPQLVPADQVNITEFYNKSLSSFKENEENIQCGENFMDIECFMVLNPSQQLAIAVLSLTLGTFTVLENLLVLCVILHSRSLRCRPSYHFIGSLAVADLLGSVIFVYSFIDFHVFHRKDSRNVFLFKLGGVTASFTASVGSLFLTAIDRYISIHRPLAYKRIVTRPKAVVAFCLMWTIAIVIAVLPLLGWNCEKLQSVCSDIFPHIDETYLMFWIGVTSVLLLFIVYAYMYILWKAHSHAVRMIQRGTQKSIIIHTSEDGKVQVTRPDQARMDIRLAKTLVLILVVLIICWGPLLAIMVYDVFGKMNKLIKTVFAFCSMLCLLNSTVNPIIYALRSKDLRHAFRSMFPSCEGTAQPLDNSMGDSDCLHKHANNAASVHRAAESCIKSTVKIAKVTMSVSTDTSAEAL

[7] = target: Prokineticin receptor 1 (Mus musculus) (UniProt Q9JKL1); assay: Activity at mouse GPR73 receptor at 10 uM
Sequence of Prokineticin receptor 1 (Mus musculus) (Q9JKL1 whole entry): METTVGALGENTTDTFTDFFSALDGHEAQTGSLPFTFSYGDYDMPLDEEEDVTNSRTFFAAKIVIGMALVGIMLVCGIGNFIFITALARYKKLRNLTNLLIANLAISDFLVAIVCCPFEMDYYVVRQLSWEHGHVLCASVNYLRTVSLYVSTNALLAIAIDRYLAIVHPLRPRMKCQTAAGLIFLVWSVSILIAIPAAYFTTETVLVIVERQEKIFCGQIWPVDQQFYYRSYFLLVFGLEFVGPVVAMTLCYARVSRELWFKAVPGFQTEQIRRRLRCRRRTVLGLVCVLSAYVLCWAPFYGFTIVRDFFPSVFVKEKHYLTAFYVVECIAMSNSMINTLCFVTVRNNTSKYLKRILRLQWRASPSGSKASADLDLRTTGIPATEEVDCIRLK

[8] = target: 5-hydroxytryptamine receptor 6 (Homo sapiens) (UniProt P50406); assay: Activity at human 5HT6 receptor at 10 uM
Cannabinoid receptor 1 [9] = target: T1, Cannabinoid receptor 1; assay: Displacement of [3H]-CP55,940 from human CB1 receptor expressed in HEK293 cells; format: cell-based
[10] = Metabolic stability in rat liver microsomes; format: ADME, Microsome; conditions: read-out: Stability
[11] = target: Muscarinic acetylcholine receptor M3 (Homo sapiens) (UniProt P20309); assay: Activity at human M3 receptor at 10 uM
[12] = target: C-C chemokine receptor type 2 (Homo sapiens) (UniProt P41597); assay: Activity at human CCR2b at 10 uM
Sequence of C-C chemokine receptor type 2 (Homo sapiens) (P41597 whole entry, looked up): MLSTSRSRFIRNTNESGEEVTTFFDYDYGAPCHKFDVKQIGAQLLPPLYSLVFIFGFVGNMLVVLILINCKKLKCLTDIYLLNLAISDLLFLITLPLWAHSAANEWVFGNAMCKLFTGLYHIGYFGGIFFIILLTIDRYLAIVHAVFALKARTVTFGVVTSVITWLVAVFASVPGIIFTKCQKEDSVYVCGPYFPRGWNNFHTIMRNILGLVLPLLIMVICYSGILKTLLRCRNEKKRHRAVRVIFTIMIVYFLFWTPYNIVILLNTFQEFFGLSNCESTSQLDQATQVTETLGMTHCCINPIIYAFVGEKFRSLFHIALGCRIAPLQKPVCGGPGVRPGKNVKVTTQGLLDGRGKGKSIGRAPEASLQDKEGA

[13] = Ratio of drug uptake in brain to plasma of mouse; format: ADME, cell-free; conditions: read-out: BPR
Procedure, shortened: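 Compound given sc or po; blood and brain sampled 30 or 60 min post-dose; total plasma and brain concentrations by protein precipitation (brain homogenised) and LC–MS/MS; brain values corrected for 2% blood contamination; brain/plasma ratio calculated.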

[14] = target: Growth hormone secretagogue receptor type 1 (Homo sapiens) (UniProt Q92847); assay: Activity at human GHS receptor at 10 uM
Sequence of Growth hormone secretagogue receptor type 1 (Homo sapiens) (Q92847 whole entry): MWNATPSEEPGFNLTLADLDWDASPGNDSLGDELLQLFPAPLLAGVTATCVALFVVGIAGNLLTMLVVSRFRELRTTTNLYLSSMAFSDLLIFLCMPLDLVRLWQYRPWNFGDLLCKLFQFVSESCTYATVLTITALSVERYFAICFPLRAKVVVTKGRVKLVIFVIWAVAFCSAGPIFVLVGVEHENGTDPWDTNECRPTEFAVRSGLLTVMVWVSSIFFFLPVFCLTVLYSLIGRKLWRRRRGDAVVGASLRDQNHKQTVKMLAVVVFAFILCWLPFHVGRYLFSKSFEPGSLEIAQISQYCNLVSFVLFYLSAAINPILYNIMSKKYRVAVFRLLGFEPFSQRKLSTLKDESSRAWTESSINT

Rattus norvegicus [15] = assay: Antihyperalgesic activity in sc dosed Sprague-Dawley rat carrageenan pain model; format: functional, organism-based
Procedure, shortened: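 Rats dosed subcutaneously at 0.35, 0.70 and 1.4 mg/kg in carrageenan inflammatory pain model; reversal of heat hyperalgesia measured. n = 7 per group; mean ± SEM; one-way ANOVA with Holm-Sidak test versus vehicle group.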

[16] = target: Cannabinoid receptor 1 (Rattus norvegicus) (UniProt P20272); assay: Agonist activity at CB1 receptor in rat brain tissue relative to control; format: functional, tissue-based
Sequence of Cannabinoid receptor 1 (Rattus norvegicus) (P20272 whole entry): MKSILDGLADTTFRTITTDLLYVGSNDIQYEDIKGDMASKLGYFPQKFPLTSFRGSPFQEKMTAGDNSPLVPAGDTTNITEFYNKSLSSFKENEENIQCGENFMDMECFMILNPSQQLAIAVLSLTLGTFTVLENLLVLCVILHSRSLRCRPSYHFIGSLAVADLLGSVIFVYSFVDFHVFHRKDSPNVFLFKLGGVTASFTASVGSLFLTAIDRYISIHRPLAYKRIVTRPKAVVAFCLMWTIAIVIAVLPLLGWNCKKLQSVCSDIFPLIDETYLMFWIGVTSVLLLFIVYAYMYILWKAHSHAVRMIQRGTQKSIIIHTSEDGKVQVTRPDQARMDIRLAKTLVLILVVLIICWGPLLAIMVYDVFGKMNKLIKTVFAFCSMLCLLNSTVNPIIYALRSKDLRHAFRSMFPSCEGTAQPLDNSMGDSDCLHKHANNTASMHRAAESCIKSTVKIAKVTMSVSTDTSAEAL

[17] = target: D(2) dopamine receptor (Homo sapiens) (UniProt P14416); assay: Activity at human dopamine2L receptor at 10 uM
Sequence of D(2) dopamine receptor (Homo sapiens) (P14416 whole entry): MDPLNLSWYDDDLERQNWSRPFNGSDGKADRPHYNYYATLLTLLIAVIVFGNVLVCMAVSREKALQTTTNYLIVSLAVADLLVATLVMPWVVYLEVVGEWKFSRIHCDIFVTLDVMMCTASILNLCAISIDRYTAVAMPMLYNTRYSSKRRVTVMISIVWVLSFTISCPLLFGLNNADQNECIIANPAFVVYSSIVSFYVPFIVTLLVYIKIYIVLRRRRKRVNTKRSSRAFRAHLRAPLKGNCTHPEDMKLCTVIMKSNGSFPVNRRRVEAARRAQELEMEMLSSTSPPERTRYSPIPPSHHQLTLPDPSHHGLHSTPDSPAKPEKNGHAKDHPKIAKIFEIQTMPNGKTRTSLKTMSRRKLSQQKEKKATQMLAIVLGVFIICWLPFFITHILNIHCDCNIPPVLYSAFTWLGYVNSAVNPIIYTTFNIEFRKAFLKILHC

[18] = target: Glucagon-like peptide 2 receptor (Homo sapiens) (UniProt O95838); assay: Activity at human GLP2 receptor at 10 uM
Sequence of Glucagon-like peptide 2 receptor (Homo sapiens) (O95838 whole entry): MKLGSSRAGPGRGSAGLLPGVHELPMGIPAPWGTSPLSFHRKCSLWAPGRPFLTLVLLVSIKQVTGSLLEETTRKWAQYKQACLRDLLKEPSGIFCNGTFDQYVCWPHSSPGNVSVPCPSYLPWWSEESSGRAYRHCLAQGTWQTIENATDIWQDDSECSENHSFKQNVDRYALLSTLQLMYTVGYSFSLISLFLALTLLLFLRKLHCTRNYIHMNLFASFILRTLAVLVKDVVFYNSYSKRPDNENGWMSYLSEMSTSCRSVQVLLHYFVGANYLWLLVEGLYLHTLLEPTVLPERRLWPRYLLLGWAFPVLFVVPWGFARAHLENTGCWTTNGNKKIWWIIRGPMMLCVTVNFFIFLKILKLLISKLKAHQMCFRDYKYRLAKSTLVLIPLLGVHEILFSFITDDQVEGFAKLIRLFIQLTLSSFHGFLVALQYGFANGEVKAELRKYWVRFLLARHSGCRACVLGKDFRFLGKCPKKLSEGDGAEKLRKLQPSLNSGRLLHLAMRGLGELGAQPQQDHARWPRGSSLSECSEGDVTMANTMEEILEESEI

[19] = target: CX3C chemokine receptor 1 (Homo sapiens) (UniProt P49238); assay: Activity at human CX3CR1 receptor at 10 uM
Sequence of CX3C chemokine receptor 1 (Homo sapiens) (P49238 whole entry): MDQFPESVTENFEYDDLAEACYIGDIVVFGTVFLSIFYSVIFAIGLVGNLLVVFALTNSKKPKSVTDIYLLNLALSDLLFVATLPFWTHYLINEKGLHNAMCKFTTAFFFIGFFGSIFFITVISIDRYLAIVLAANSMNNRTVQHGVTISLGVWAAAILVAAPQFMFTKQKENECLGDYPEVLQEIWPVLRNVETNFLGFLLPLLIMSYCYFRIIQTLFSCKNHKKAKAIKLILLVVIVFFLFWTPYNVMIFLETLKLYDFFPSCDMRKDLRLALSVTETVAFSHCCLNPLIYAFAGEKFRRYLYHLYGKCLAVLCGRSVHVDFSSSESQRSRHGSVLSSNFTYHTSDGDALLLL

[20] = target: C-C chemokine receptor type 1 (Homo sapiens) (UniProt P32246); assay: Activity at human CCR1 at 10 uM
Rattus norvegicus [21] = assay: Volume of distribution at steady state in po dosed Sprague-Dawley rat; format: ADME, organism-based; conditions: in vivo
[22] = Half life in iv dosed Sprague-Dawley rat; format: ADME, organism-based; conditions: in vivo
[23] = target: Angiotensin-converting enzyme (Homo sapiens) (UniProt P12821); assay: Activity of human ACE at 10 uM
Rattus norvegicus [24] = assay: Toxicity in Sprague-Dawley rat carrageenan pain model assessed as hypoactivity at […], sc; format: organism-based; conditions: in vivo
[25] = Activity at L-Type Calcium channel at 10 uM
[26] = target: Adrenergic receptor alpha-1 (Rattus norvegicus) (UniProt P15823+P23944+P43140); assay: Activity at rat alpha1adrenergic receptor at 10 uM
[27] = Dissociation constant, pKa of the compound; format: physicochemical
Cytochrome P450 1A2 = Cytochrome P450 1A2 (Homo sapiens, UniProt P05177); assay: Inhibition of CYP1A2; format: ADME
Sequence of Cytochrome P450 1A2 (P05177 whole entry): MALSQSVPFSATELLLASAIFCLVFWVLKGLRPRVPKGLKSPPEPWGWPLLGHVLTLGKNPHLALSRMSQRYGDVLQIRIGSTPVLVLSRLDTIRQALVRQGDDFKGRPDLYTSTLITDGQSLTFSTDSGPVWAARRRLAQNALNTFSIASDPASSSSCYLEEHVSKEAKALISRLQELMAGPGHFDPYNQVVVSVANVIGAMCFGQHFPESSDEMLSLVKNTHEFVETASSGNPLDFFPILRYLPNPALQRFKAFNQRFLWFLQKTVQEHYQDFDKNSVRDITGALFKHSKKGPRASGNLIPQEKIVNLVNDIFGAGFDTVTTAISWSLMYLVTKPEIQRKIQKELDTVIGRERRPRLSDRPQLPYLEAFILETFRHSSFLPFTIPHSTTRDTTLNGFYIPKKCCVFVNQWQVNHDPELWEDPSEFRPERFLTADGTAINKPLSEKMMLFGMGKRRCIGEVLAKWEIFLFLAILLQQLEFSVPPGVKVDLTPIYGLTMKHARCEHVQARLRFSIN

Cytochrome P450 2D6 = Cytochrome P450 2D6 (Homo sapiens, UniProt P10635); assay: Inhibition of CYP2D6; format: ADME
Sequence of Cytochrome P450 2D6 (P10635 whole entry): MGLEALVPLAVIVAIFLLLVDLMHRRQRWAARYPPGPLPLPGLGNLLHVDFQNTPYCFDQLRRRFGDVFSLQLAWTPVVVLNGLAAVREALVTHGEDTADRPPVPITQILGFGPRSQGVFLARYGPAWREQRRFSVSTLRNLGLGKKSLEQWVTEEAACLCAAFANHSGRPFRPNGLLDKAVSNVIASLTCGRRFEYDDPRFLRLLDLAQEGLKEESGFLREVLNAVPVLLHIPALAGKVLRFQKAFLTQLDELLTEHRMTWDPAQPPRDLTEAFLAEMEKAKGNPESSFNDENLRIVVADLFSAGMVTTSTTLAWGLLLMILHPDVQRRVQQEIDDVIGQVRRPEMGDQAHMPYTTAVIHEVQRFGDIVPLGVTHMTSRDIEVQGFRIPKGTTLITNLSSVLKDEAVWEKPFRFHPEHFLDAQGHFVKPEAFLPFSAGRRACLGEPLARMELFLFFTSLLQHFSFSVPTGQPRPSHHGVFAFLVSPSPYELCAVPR

[28] = Oral bioavailability in Sprague-Dawley rat; format: ADME, organism-based; conditions: in vivo

Sequence of Glucagon-like peptide 1 receptor (Homo sapiens) (P43220 whole entry): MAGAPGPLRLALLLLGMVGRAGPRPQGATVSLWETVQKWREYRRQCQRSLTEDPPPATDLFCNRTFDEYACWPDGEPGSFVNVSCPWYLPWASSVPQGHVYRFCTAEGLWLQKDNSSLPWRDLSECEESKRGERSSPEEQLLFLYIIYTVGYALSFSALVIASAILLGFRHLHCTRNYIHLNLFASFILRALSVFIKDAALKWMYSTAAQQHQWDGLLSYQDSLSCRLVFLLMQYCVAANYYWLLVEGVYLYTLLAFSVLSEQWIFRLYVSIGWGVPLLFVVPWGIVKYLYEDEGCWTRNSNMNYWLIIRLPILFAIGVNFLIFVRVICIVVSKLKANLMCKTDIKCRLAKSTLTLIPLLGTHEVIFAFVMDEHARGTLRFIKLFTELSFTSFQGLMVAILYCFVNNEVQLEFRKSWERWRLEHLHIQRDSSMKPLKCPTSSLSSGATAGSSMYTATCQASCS

## CCS(=O)(=O)n1c2c(c3cc(C(=O)N4CCC(C)CC4)ccc31)CN(C1CCOCC1)CC2
[1]
  Activity: < 50%
[2]
  solubility: 480 µg/mL (≈ 1010 µM)
[3]
  Activity: < 50%
Rattus norvegicus [4]
  Activity: Non-toxic
[5]
  fraction unbound: 0.13
Cannabinoid receptor 1 [6]
  EC50: 49 nM
[7]
  Activity: < 50%
[8]
  Activity: < 50%
Cannabinoid receptor 1 [9]
  Ki: 120 nM
[10]
  microsomal CLint: 202 µL/min/mg
[11]
  Activity: < 50%
[12]
  Activity: < 50%
[13]
  Kp: 0.05
[14]
  Activity: < 50%
Rattus norvegicus [15]
  Activity: Dose-dependent effect
[16]
  Emax: 156%
[17]
  Activity: < 50%
[18]
  Activity: < 50%
[19]
  Activity: < 50%
[20]
  Activity: < 50%
Rattus norvegicus [21]
  Vdss: 1.2 L/kg
[22]
  half-life: 37.8 min
[23]
  Activity: < 50%
Rattus norvegicus [24]
  Activity: Toxic
[25]
  Activity: < 50%
[26]
  Activity: < 50%
[27]
  pKa: 6.9
Cytochrome P450 1A2
  IC50: > 20000 nM
Cytochrome P450 2D6
  IC50: > 20000 nM
[28]
  bioavailability: 16%
